22 compounds from ChEMBL document CHEMBL4393742, “Structure-activity analysis of peptidic Chlamydia HtrA inhibitors” (Bioorg Med Chem, 2019) can be followed below.

Assay [1] concerns Chlamydia trachomatis 434/Bu. The assay can be described thus: Potency index, ratio of JO146 IC50 to compound IC50 for inhibition of recombinant chlamydia trachomatis serovar L2 434/Bu/ATCC VR-902B HtrA expressed in Escherichia coli BL21(DE3) using MeOCoum-ENLHLPLPIIF-NH-DNP as fluorescent mimotope preincubated for 20 mins followed by mimotope addition in presence of fluorophore 7-methoxycoumarin-4-acetic acid by plate reader based fluorescence assay.

A further assay has as its target T1, Neutrophil elastase (Homo sapiens, UniProt P08246).
T1 sequence (P08246 whole entry): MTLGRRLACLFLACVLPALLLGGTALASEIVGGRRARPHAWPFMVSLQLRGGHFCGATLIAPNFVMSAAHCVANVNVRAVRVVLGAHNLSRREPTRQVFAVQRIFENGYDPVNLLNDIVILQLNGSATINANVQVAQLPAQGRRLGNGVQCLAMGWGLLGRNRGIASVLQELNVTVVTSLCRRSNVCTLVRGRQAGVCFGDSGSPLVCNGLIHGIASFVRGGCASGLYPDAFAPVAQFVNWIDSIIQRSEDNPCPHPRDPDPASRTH
The assay can be described thus: Inhibition of human neutrophil elastase using AAPV-pNA as substrate preincubated for 15 mins followed by substrate addition and measured every 15 secs for 5 mins. In a few lines: (§1)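 Enzyme and inhibitor (in DMSO) were preincubated at 37 °C for 15 min in 0.10 M Tris-HCl, pH 8.1, with 0.02 M CaCl₂. The pNA substrate was added to start the reaction. A405 was monitored every 15 s over 5 min at 37 °C. Runs were in triplicate, and inhibition was expressed as percent enzyme activity remaining.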

The target of a further assay is Trypsin (Homo sapiens, UniProt P07477+P07478+P35030). In words: Inhibition of human trypsin using Nalpha-benzoyl-DL-R-pNA as substrate preincubated for 15 mins followed by substrate addition and measured every 15 secs for 5 mins. The class given is protein assay. Summed up: as §1
Assay [2] in a line: Inhibition of bovine pancreas chymotrypsin using AAPF-pNA as substrate preincubated for 15 mins followed by substrate addition and measured every 15 secs for 5 mins. Also noted: species or system Bos taurus. In a few lines:
as §1

Another assay has as its system Chlamydia trachomatis. The assay can be described thus: Antibacterial activity against Chlamydia trachomatis D/UW-3/Cx strain infected in mouse McCoy cells assessed as inclusion forming units at 100 uM treated 16 hrs post infection measured at 44 hrs post-infection by Evan's blue staining based-confocal microscopic analysis (reference value: 62 +/- 8.5 10^5U/mL). It counts as functional.

A short description of assay [3]: Inhibition of recombinant chlamydia trachomatis serovar L2 434/Bu/ATCC VR-902B HtrA expressed in Escherichia coli BL21(DE3) using MeOCoum-ENLHLPLPIIF-NH-DNP as fluorescent mimotope preincubated for 20 mins followed by mimotope addition in presence of fluorophore 7-methoxycoumarin-4-acetic acid by plate reader based fluorescence assay. Also noted: species or system Chlamydia trachomatis 434/Bu.

For a further assay, the system named is Chlamydia pecorum. The assay can be described thus: Antibacterial activity against Chlamydia pecorum IPA ATCC VR629 infected in mouse McCoy cells assessed as inclusion forming units at 100 uM treated 16 hrs post infection measured at 44 hrs post-infection by Evan's blue staining based-confocal microscopic analysis (reference value: 342.55646 +/- 6.53872 10^5U/mL). It counts as functional.

The nature of assay [4]: Inhibition of chlamydia trachomatis HtrA using MCA-ENLHLPLPIIF-DNP as substrate by FRET or pNA assay. Summed up:
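Recombinant CtHtrA at 0.5 mg/mL stock, preincubated with inhibitor in DMSO in 50 mM Tris/20 mM MgCl2, pH 7.0, for 20 min at 37 °C. Reaction started with quenched fluorescent peptide (methoxycoumarin fluorophore, DNP quencher; 1 mg/mL stock in 50% isopropanol). Fluorescence read immediately at ex 340/em 405 nm over 50 cycles.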

Active and inactive are the calls of the source. The calls are words filed in the database; no cut-off is given here. Square brackets hold non-standard residues; d marks the D form. Peptide text beside a SMILES is read from it. * marks the point of attachment. ξ: configuration not given here. Boc = CC(C)(C)OC(=O)*; ξV = CC(C)C(N)C(=O)O

For orientation: IC50 means the concentration that inhibits the measured activity by half. Turning to `CCC(C)C(NC(=O)[C@@H]1CCCN1C(=O)[C@@H](NC(=O)OC(C)(C)C)C(C)C)P(=O)(Oc1ccccc1)Oc1ccccc1` (mixture of isomers), in assay [1], the Ratio IC50 stood at 20. In addition, the IC50 on Neutrophil elastase is 0.36 µM; on Trypsin, over 500 µM; in assay [2], 38.5 µM; in assay [3] it was 18.4 µM. Also, the Activity in the assay on Chlamydia trachomatis was found to be 0.09231 ×10⁵ U/mL; in the assay on Chlamydia pecorum it was 43.9246 ×10⁵ U/mL.
Turning to `CC(C)C(NC(=O)[C@@H]1CCCN1C(=O)[C@@H](NC(=O)OC(C)(C)C)C(C)C)C(=O)c1nccs1` (mixture of isomers), in assay [1], the “Ratio IC50” value was “inactive”. The values for the Activity with Chlamydia trachomatis and in the assay with Chlamydia pecorum were 33.1 ×10⁵ U/mL and 1.983 ×10⁵ U/mL, respectively. Also, the IC50 in assay [3] is over 500 µM.
As for `CC(C)C(NC(=O)[C@@H]1CCCN1C(=O)[C@@H](NC(=O)OC(C)(C)C)C(C)C)C(=O)C(=O)C1CC1` (mixture of isomers), in assay [1], the “Ratio IC50” value was “inactive”. Also, the IC50 (against Trypsin; in assay [2]; in assay [3]) was over 500 µM in each case. For the same compound, the Activity in the assay with Chlamydia trachomatis came to 55.0347 ×10⁵ U/mL.
On to `CC[C@H](C)[C@H](NC(=O)OC(C)(C)C)C(=O)N1CCC[C@H]1C(=O)NC(C(C)C)P(=O)(Oc1ccccc1)Oc1ccccc1` (mixture of isomers), for which the Ratio IC50 in assay [1] worked out at 14.3. Also, the IC50 against Neutrophil elastase is 0.4 µM; on Trypsin, over 500 µM; in assay [2], over 500 µM; in assay [3], 25 µM. The Activity in the assay with Chlamydia trachomatis came out at 0.5089 ×10⁵ U/mL; in the assay on Chlamydia pecorum, 10.8851 ×10⁵ U/mL.
With `CCCC(NC(=O)[C@@H]1CCCN1C(=O)[C@@H](NC(=O)OC(C)(C)C)C(C)C)P(=O)(Oc1ccccc1)Oc1ccccc1` (mixture of isomers), the “Ratio IC50” value in assay [1] is “inactive”. Moreover, the IC50 is 0.68 µM against Neutrophil elastase, over 500 µM against Trypsin, over 500 µM in assay [2] and over 500 µM in assay [3]. Besides, the Activity with Chlamydia trachomatis was determined as 1.49 ×10⁵ U/mL; with Chlamydia pecorum, 0.4583 ×10⁵ U/mL.
For `CC(C)C(NC(=O)[C@@H]1CCCN1C(=O)[C@@H](NC(=O)OC(C)(C)C)C(C)C)P(=O)(Oc1ccccc1)Oc1ccccc1` (stereo partly drawn), the IC50 is 0.83 µM on Neutrophil elastase; over 500 µM against Trypsin; over 500 µM in assay [2]; 13 to 351 µM in assay [3]; 12.5 µM in assay [4]. For the same compound, the Activity in the assay with Chlamydia trachomatis was 0.00434 ×10⁵ U/mL.
In the case of `CCC(C)C(NC(=O)[C@@H]1CCCN1C(=O)[C@@H](NC(=O)OC(C)(C)C)[C@@H](C)CC)P(=O)(Oc1ccccc1)Oc1ccccc1` (mixture of isomers), the IC50 against Neutrophil elastase was 0.84 µM; on Trypsin, over 500 µM; in assay [2] it was 1.28 µM; in assay [3], 86 µM. Besides, the Activity was 0.1134 ×10⁵ U/mL with Chlamydia trachomatis and 0.3958 ×10⁵ U/mL with Chlamydia pecorum.
As for `CC(C)C(NC(=O)[C@@H]1CCCN1C(=O)[C@H](C)NC(=O)OC(C)(C)C)P(=O)(Oc1ccccc1)Oc1ccccc1` (stereo partly drawn), in assay [4], the midpoint of inhibition, the IC50, lay at 47.2 µM.
With `CCC(C)C(NC(=O)[C@@H]1CCCN1C(=O)[C@@H](NC(=O)OC(C)(C)C)C(C)(C)C)P(=O)(Oc1ccccc1)Oc1ccccc1` (mixture of isomers), in assay [1], the “Ratio IC50” value is “inactive”. Moreover, the IC50 at Neutrophil elastase is 2.35 µM; at Trypsin, over 500 µM; in assay [2] it was 0.53 µM; in assay [3], over 500 µM. For the same compound, the Activity with Chlamydia trachomatis came to 0.1099 ×10⁵ U/mL; in the assay on Chlamydia pecorum it was 0.2042 ×10⁵ U/mL.
Consider `CCC(C)C(NC(=O)[C@@H]1CCCN1C(=O)[C@@H](NC(=O)OC(C)(C)C)C(C)(C)C)C(=O)c1nc2ccccc2s1` (mixture of isomers), for which, in assay [1], the “Ratio IC50” value was “inactive”. The IC50 against Neutrophil elastase is 4.83 µM; at Trypsin, over 500 µM; in assay [2], over 500 µM; in assay [3], over 500 µM. Besides, the results for the Activity in the assay on Chlamydia trachomatis and in the assay with Chlamydia pecorum were 2.829 ×10⁵ U/mL and 0.2193 ×10⁵ U/mL, respectively.
For the compound `CC(C)C(NC(=O)[C@@H]1CCCN1C(=O)[C@@H](NC(=O)OC(C)(C)C)C(C)C)C(=O)N(C)C` (stereo partly drawn) (Boc-Val-Pro-[ξV]-NMe2), the “Ratio IC50” value in assay [1] was “inactive”. Also, the Activity with Chlamydia trachomatis is given as 30.9343 ×10⁵ U/mL. Also, the IC50 in assay [3] is over 500 µM.
For `C=CCN(C)C(=O)C(NC(=O)[C@@H]1CCCN1C(=O)[C@@H](NC(=O)OC(C)(C)C)C(C)C)C(C)C` (stereo partly drawn) the same measures were “inactive”, 36.2553 ×10⁵ U/mL and over 500 µM.
Taken in the same sequence, the figures for `CC(C)C(NC(=O)[C@@H]1CCCN1C(=O)[C@@H](NC(=O)OC(C)(C)C)C(C)C)C(=O)C(N)=O` (stereo partly drawn) were “inactive”, 29.07 ×10⁵ U/mL and over 500 µM.
For `CC(C)C(NC(=O)[C@@H]1CCCN1C(=O)[C@@H](NC(=O)OC(C)(C)C)C(C)C)C(=O)N(C)C1CC1` (stereo partly drawn) the same measures were “inactive”, 8.3844 ×10⁵ U/mL and over 500 µM.
In the case of `CC(=O)C(=O)C(NC(=O)[C@@H]1CCCN1C(=O)[C@@H](NC(=O)OC(C)(C)C)C(C)C)C(C)C` (mixture of isomers), in assay [1], the “Ratio IC50” value is “inactive”. For the same compound, the IC50 at Neutrophil elastase is 1.35 µM; at Trypsin, over 500 µM; in assay [2], over 500 µM; in assay [3], over 500 µM. Moreover, the Activity in the assay on Chlamydia trachomatis was 86 ×10⁵ U/mL.
Regarding `CC(C)C(CO)NC(=O)[C@@H]1CCCN1C(=O)[C@@H](NC(=O)OC(C)(C)C)C(C)C` (mixture of isomers), the “Ratio IC50” value in assay [1] is “inactive”. Besides, the Activity in the assay with Chlamydia trachomatis was determined as 34.6007 ×10⁵ U/mL. Moreover, the IC50 in assay [3] is over 500 µM.
For the compound `CC(C)C(NC(=O)[C@@H]1CCCN1C(=O)[C@@H](NC(=O)OC(C)(C)C)C(C)(C)C)P(=O)(Oc1ccccc1)Oc1ccccc1` (mixture of isomers), in assay [1], the Ratio IC50 is 33.3. The IC50 against Neutrophil elastase was 0.68 µM; at Trypsin it was over 500 µM; in assay [2] it was over 500 µM; in assay [3] it was 9.3 µM. The Activity is listed as 0.01548 ×10⁵ U/mL in the assay with Chlamydia trachomatis and 0.03388 ×10⁵ U/mL with Chlamydia pecorum.
Take `CCC[C@H](NC(=O)OC(C)(C)C)C(=O)N1CCC[C@H]1C(=O)NC(C(C)C)P(=O)(Oc1ccccc1)Oc1ccccc1` (mixture of isomers): the IC50 was 0.45 µM on Neutrophil elastase, over 500 µM against Trypsin, over 500 µM in assay [2] and 56 µM in assay [3]. Besides, the Activity in the assay with Chlamydia trachomatis was 17.0963 ×10⁵ U/mL; with Chlamydia pecorum it was 219.8 ×10⁵ U/mL.
For the compound `CC(C)[C@H](NC(=O)OC(C)(C)C)C(=O)N1CCC[C@H]1C(=O)NC(C(C)(C)C)P(=O)(Oc1ccccc1)Oc1ccccc1` (mixture of isomers), the “Ratio IC50” value in assay [1] was “inactive”. The IC50 (against Neutrophil elastase; at Trypsin; in assay [2]; in assay [3]) was over 500 µM each time. Further, the Activity is reported as 0.217 ×10⁵ U/mL with Chlamydia trachomatis and 5.344 ×10⁵ U/mL with Chlamydia pecorum.
Consider `CCCC(NC(=O)[C@@H]1CCCN1C(=O)[C@@H](NC(=O)OC(C)(C)C)C(C)C)C(=O)c1nccs1` (stereo partly drawn), for which the “Ratio IC50” value in assay [1] was “inactive”. For the same compound, the IC50 against Neutrophil elastase was over 150 µM; against Trypsin, over 500 µM; in assay [2] it was over 500 µM; in assay [3] it was over 500 µM.
With `CCC(=O)C(=O)C(NC(=O)[C@@H]1CCCN1C(=O)[C@@H](NC(=O)OC(C)(C)C)C(C)C)C(C)C` (mixture of isomers), the “Ratio IC50” value in assay [1] was “inactive”. In addition, the IC50 against Neutrophil elastase is 4.71 µM; against Trypsin it was over 500 µM; in assay [2], over 500 µM; in assay [3] it was over 500 µM. In addition, the Activity in the assay with Chlamydia trachomatis was determined as 57 ×10⁵ U/mL; with Chlamydia pecorum it was 351 ×10⁵ U/mL.
With `CCN(C)C(=O)C(NC(=O)[C@@H]1CCCN1C(=O)[C@@H](NC(=O)OC(C)(C)C)C(C)C)C(C)C` (stereo partly drawn), in assay [1], the “Ratio IC50” value was “inactive”. Besides, the Activity in the assay with Chlamydia trachomatis is on record as 34.5497 ×10⁵ U/mL. Moreover, the IC50 in assay [3] is over 500 µM.
